Data set [1] concerns the target T1, Retinoic acid receptor RXR-beta (Homo sapiens, UniProt P28702).
T1 sequence (P28702 whole entry): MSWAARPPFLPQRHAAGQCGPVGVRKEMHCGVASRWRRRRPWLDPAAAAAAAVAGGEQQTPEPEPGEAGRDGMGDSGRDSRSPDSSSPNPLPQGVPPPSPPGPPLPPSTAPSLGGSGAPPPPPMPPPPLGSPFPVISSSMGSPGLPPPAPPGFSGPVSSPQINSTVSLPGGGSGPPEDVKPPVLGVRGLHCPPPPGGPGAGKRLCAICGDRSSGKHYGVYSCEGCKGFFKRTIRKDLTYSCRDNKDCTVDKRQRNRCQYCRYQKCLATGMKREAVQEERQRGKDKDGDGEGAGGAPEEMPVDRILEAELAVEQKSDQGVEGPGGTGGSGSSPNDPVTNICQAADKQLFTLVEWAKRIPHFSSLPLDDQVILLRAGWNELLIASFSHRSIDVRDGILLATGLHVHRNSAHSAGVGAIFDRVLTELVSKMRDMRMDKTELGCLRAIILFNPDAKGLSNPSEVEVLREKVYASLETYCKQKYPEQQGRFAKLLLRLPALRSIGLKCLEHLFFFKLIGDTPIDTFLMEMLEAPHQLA
Nature of the data set: Agonist activity at human RXRbeta transfected in human HEK293T cells co-expressing pFR/pRL-Luc incubated for 14 to 16 hrs by hybrid reporter gene assay. Type of data set: cell-based.

Data set [2] deals with T2, Retinoic acid receptor RXR-alpha (Homo sapiens, UniProt P19793).
T2 sequence (P19793 whole entry): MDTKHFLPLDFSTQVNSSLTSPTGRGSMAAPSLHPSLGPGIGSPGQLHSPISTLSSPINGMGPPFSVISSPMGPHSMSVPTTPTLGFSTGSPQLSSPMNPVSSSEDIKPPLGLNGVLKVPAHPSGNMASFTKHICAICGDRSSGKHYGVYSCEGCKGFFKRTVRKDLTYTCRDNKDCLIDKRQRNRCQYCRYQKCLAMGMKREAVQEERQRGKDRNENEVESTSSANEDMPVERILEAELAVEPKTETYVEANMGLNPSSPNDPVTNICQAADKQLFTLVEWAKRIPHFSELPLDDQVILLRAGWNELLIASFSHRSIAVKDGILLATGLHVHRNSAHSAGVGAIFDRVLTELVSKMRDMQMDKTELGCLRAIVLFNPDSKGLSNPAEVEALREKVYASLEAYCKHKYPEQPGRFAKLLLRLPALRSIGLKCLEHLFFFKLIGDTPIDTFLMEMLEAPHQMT
Kind of data set: Agonist activity at human RXRalpha transfected in human HEK293T cells co-expressing pFR/pRL-Luc incubated for 14 to 16 hrs by hybrid reporter gene assay. The class given is cell-based.

In data set [3] the target is T3, Retinoic acid receptor RXR-gamma (Homo sapiens, UniProt P48443).
T3 sequence (P48443 whole entry): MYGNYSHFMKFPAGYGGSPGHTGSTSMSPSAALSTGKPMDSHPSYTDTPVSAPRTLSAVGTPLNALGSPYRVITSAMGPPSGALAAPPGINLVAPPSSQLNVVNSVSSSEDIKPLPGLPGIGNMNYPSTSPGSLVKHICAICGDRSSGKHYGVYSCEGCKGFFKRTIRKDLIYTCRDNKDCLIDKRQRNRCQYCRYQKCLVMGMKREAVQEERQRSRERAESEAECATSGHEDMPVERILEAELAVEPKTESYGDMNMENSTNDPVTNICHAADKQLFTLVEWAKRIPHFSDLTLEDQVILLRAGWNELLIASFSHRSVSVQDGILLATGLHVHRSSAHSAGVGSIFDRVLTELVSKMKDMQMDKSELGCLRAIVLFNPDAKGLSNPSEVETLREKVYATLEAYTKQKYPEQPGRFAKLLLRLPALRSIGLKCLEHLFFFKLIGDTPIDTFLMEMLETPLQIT
Kind of data set: Agonist activity at human RXRgamma transfected in human HEK293T cells co-expressing pFR/pRL-Luc incubated for 14 to 16 hrs by hybrid reporter gene assay. Type of data set: cell-based.

A short description of data set [4]: Metabolic stability in Sprague-Dawley rat liver microsomes assessed as compound degradation at 10 uM incubated for 60 min by HPLC analysis. The class given is ADME. Particulars: 1 h. In outline: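 Compound at 10 μM final in 0.1 M phosphate, pH 7.4, was preincubated 5 min at 37 °C with an NADPH-regenerating system. Sprague-Dawley rat liver microsomes were then added. Reactions were stopped with ice-cold methanol at 0, 15, 30 and 60 min and remaining compound quantified by HPLC against an external calibration. Controls: no NADPH, heat-inactivated microsomes. Three independent experiments.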

Data set [5] addresses T4, Retinoic acid receptor RXR-gamma (Homo sapiens) (UniProt P48443).
T4 sequence (whole entry): T3 sequence (P48443 whole entry)
Nature of the data set: Agonist activity at human RXRgamma transfected in human HEK293T cells co-expressing pFR/pRL-Luc at 30 uM incubated for 14 to 16 hrs by hybrid reporter gene assay. As to conditions: time 14-16 hrs. The class given is cell-based. In outline:
(§1)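 Gal4 hybrid reporter assay in HEK293T cells, seeded 24 h before transfection (Lipofectamine LTX, Opti-MEM) with pFR-Luc, pRL-SV40 and pFA-CMV plasmid carrying the hinge region and LBD of the human receptor. After 5 h, compound added in 0.1% DMSO, with 0.1% DMSO alone as untreated control. Dual-Glo luciferase read after 14−16 h; firefly/renilla normalized; duplicates, ≥2 independent experiments.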

The target of data set [6] is T5, Retinoic acid receptor RXR-beta (Homo sapiens) (UniProt P28702).
T5 sequence (whole entry): T1 sequence (P28702 whole entry)
Kind of data set: Agonist activity at human RXRbeta transfected in human HEK293T cells co-expressing pFR/pRL-Luc at 30 uM incubated for 14 to 16 hrs by hybrid reporter gene assay. Type of data set: cell-based. As to conditions: time 14-16 hrs. In outline: as §1

Data set [7] concerns the target T6, Retinoic acid receptor RXR-alpha (Homo sapiens) (UniProt P19793).
T6 sequence (whole entry): T2 sequence (P19793 whole entry)
Nature of the data set: Agonist activity at human RXRalpha transfected in human HEK293T cells co-expressing pFR/pRL-Luc at 30 uM incubated for 14 to 16 hrs by hybrid reporter gene assay. Type of data set: cell-based. Particulars: time 14-16 hrs. The procedure, abridged:
as §1

Activity calls are given as the source filed them. The calls are words filed in the database; no cut-off is given here. Where only a bound is given, the exact number is not on record here.

In the case of `O=C(O)CCCc1nc(-c2ccccc2)c(-c2ccccc2)o1`, the EC50 in data set [1] amounted to 13500 nM; in data set [2], 7900 nM; in data set [3] it was 43000 nM.
For the molecule `O=C(O)CCc1nc(-c2ccccc2)c(-c2cccc(Cl)c2Cl)o1`, the concentration for a half-maximal effect (EC50) in data set [2] is 1200 nM; in data set [3] it was 3200 nM.
Regarding `O=C(O)CCCc1cc(-c2cc(Cl)cc(Cl)c2)n(-c2ccc(Cl)cc2)n1`, the EC50 in data set [1] worked out at 1100 nM; in data set [2], 1300 nM; in data set [3], 3000 nM.
In the case of `N#Cc1ccc(-n2nc(CCC(=O)O)cc2-c2cc(Cl)cc(Cl)c2)cc1`, the figures for the EC50 in data set [1], in data set [2] and in data set [3] were 2000 nM, 7700 nM and 6000 nM, respectively.
`O=C(O)CCc1nc(-c2ccccc2)c(-c2cc(F)cc(F)c2)o1` showed a concentration for a half-maximal effect (EC50) in data set [1] of 50 nM.
Turning to `O=C(O)CCc1nc(-c2ccccc2)c(-c2cccc(C(F)(F)F)c2)o1`, the EC50 is 80 nM in data set [1], 70 nM in data set [2] and 300 nM in data set [3].
With `O=C(O)CCc1nc(-c2ccccc2)c(-c2cc(Cl)cc(Cl)c2)o1`, the Stabilty entry in data set [4] was “Stable”. In addition, the figures for the concentration for a half-maximal effect (EC50) in data set [1], in data set [2] and in data set [3] were 50 nM, 60 nM and 200 nM, respectively.
Take `O=C(O)CCc1nc(-c2cccc(Cl)c2)c(-c2ccccc2)o1`: the EC50 in data set [1] is 2900 nM; in data set [2], 1900 nM; in data set [3] it was 6700 nM.
For the molecule `Cc1ccccc1-c1oc(CCC(=O)O)nc1-c1ccccc1`, the figures for the 50% effective concentration (EC50) in data set [2] and in data set [3] were 16900 nM and above 30000 nM, respectively.
Turning to `O=C(O)CCc1nc(-c2cc(Cl)cc(Cl)c2)c(-c2ccccc2)o1`, the results for the concentration for a half-maximal effect (EC50) in data set [1] and in data set [3] were 3400 nM and 2800 nM, respectively.
In the case of `O=C(O)CCc1nc(-c2ccc(Cl)cc2)c(-c2ccccc2)o1`, the half-maximal effective concentration (EC50) worked out at 2400 nM in data set [1], 1300 nM in data set [2] and 1400 nM in data set [3].
Turning to `O=C(O)CCc1nc(-c2ccccc2)co1`, the outcome in data set [5], in data set [6] and in data set [7] was inactive.
In the case of `COc1cccc(-c2oc(CCC(=O)O)nc2-c2ccccc2)c1`, the EC50 in data set [1] is 1800 nM; in data set [2], 1400 nM; in data set [3] it was above 10000 nM.
As for `O=C(O)CCc1cc(-c2cc(Cl)cc(Cl)c2)n(-c2cccc(Cl)c2)n1`, the results for the EC50 in data set [1], in data set [2] and in data set [3] were 2000 nM, 3100 nM and 3500 nM, respectively.
For `O=C(O)CCc1nc(-c2ccccc2)c(-c2ccc(Cl)c(Cl)c2)o1` the same measures were 870 nM, 510 nM and 1500 nM.
In the case of `O=C(O)CCc1cc(-c2cc(C(F)(F)F)cc(C(F)(F)F)c2)n(-c2ccc(Cl)cc2)n1`, the concentration giving a half-maximal response (EC50) was 270 nM in data set [1] and 460 nM in data set [3].
As to `O=C(O)CCc1nc(-c2ccccc2)c(-c2cc(Cl)ccc2Cl)o1`, the EC50 in data set [1] is 1400 nM; in data set [2], 5800 nM; in data set [3] it was above 20000 nM.
As for `O=C(O)CCc1nc(-c2ccc(Cl)c(Cl)c2)c(-c2ccccc2)o1`, the EC50 in data set [1] was 1300 nM; in data set [2] it was 620 nM; in data set [3], 4500 nM.
Regarding `O=C(O)CCc1nc(-c2ccccc2)c(-c2ccccc2)o1` [OXAPROZIN], the values for the EC50 in data set [1] and in data set [3] were 25000 nM and 40100 nM, respectively.
For the molecule `Cc1ccccc1-c1nc(CCC(=O)O)oc1-c1ccccc1`, the 50% effective concentration (EC50) in data set [1] came out at 39000 nM; in data set [2], 6500 nM; in data set [3] it was 25000 nM.
The corresponding values for `Cc1ccc(-c2oc(CCC(=O)O)nc2-c2ccccc2)cc1` are 1600 nM, 1000 nM and above 10000 nM.
For the molecule `O=C(O)CCc1cc(-c2cc(Cl)cc(Cl)c2)n(-c2ccc(F)cc2)n1`, the values for the EC50 in data set [1], in data set [2] and in data set [3] were 470 nM, 430 nM and 1640 nM, respectively.
For the molecule `CC(C)(C)c1cc(-c2oc(CCC(=O)O)nc2-c2ccccc2)cc(C(C)(C)C)c1`, the EC50 was 130 nM in data set [1] and 500 nM in data set [3].
Turning to `O=C(O)CCc1nc(-c2ccccc2)c(-c2cccc(Cl)c2)o1`, in data set [1], a half-maximal effect (EC50) was put at 600 nM.
For `O=C(O)CCc1ncc(-c2ccccc2)o1`, the result in data set [5], in data set [6] and in data set [7] was inactive.
Turning to `Cc1cccc(-c2oc(CCC(=O)O)nc2-c2ccccc2)c1`, the 50% effective concentration (EC50) worked out at 900 nM in data set [1], 500 nM in data set [2] and 3500 nM in data set [3].
For `Cc1ccc(-c2nc(CCC(=O)O)oc2-c2ccccc2)cc1`, the EC50 is 14400 nM in data set [1] and above 100000 nM in data set [3].
Turning to `Cc1cccc(-c2nc(CCC(=O)O)oc2-c2ccccc2)c1`, in data set [1], the midpoint of the response, the EC50, lay at 4800 nM.
On to `COc1ccc(-n2nc(CCC(=O)O)cc2-c2cc(Cl)cc(Cl)c2)cc1`, for which the EC50 in data set [1] was determined as 1400 nM; in data set [2], 1600 nM; in data set [3], 4000 nM.
Regarding `O=C(O)CCc1nc(-c2cc(Cl)cc(Cl)c2)c(-c2cc(Cl)cc(Cl)c2)o1`, the concentration for a half-maximal effect (EC50) in data set [1] worked out at 1500 nM; in data set [2], 1030 nM.
For `O=C(O)CCc1nc(-c2ccccc2)c(-c2ccc(Cl)cc2)o1`, in data set [3], the EC50 worked out at 19000 nM. This lies in the double-digit micromolar range.
For `Cc1ccc(-n2nc(CCC(=O)O)cc2-c2cc(Cl)cc(Cl)c2)cc1`, the concentration giving a half-maximal response (EC50) in data set [1] came out at 1400 nM; in data set [2], 2500 nM; in data set [3], 3000 nM.
As for `O=C(O)CCc1cc(-c2cc(Cl)cc(Cl)c2)n(-c2ccccc2)n1`, in data set [3], the response was half-maximal at 1600 nM (EC50).
`O=C(O)CCc1nc(-c2ccc(Cl)cc2)c(-c2cc(Cl)cc(Cl)c2)o1`: the EC50 was found to be 290 nM in data set [1], 180 nM in data set [2] and 400 nM in data set [3].
Consider `NC(=O)CCc1nc(-c2ccccc2)c(-c2ccccc2)o1`, for which the outcome in data set [5], in data set [6] and in data set [7] was inactive.
On to `O=C(O)Cc1nc(-c2ccccc2)c(-c2ccccc2)o1`, for which the outcome in data set [5], in data set [6] and in data set [7] was inactive.
`O=C(O)c1nc(-c2ccccc2)c(-c2ccccc2)o1`: the half-maximal effective concentration (EC50) in data set [1], in data set [2] and in data set [3] was above 50000 nM in each case.
With `Cn1ccc(-n2nc(CCC(=O)O)cc2-c2cc(Cl)cc(Cl)c2)n1`, the concentration giving a half-maximal response (EC50) in data set [1], in data set [2] and in data set [3] was above 30000 nM throughout.
Turning to `O=C(O)CCCc1nc(-c2ccccc2)c(-c2cc(Cl)cc(Cl)c2)o1`, the EC50 in data set [1] was 500 nM; in data set [2] it was 480 nM; in data set [3] it was 1300 nM.
Take `Cc1cc(C)cc(-c2oc(CCC(=O)O)nc2-c2ccccc2)c1`: the figures for the concentration giving a half-maximal response (EC50) in data set [1] and in data set [2] were 900 nM and 300 nM, respectively.

(Values after ChEMBL document CHEMBL4834419 (J Med Chem, 2021).)
